{"source": "ChEMBL document CHEMBL5674875", "about": "“RUNX2 expression in thyroid and breast cancer requires the cooperation of three non-redundant enhancers under the control of BRD4 and c-JUN” (Nucleic Acids Res, 2017)", "key": {"[1]": {"target": "Mediator of RNA polymerase II transcription subunit 1 (Homo sapiens) (UniProt Q15648)", "sequence (Q15648 whole entry)": "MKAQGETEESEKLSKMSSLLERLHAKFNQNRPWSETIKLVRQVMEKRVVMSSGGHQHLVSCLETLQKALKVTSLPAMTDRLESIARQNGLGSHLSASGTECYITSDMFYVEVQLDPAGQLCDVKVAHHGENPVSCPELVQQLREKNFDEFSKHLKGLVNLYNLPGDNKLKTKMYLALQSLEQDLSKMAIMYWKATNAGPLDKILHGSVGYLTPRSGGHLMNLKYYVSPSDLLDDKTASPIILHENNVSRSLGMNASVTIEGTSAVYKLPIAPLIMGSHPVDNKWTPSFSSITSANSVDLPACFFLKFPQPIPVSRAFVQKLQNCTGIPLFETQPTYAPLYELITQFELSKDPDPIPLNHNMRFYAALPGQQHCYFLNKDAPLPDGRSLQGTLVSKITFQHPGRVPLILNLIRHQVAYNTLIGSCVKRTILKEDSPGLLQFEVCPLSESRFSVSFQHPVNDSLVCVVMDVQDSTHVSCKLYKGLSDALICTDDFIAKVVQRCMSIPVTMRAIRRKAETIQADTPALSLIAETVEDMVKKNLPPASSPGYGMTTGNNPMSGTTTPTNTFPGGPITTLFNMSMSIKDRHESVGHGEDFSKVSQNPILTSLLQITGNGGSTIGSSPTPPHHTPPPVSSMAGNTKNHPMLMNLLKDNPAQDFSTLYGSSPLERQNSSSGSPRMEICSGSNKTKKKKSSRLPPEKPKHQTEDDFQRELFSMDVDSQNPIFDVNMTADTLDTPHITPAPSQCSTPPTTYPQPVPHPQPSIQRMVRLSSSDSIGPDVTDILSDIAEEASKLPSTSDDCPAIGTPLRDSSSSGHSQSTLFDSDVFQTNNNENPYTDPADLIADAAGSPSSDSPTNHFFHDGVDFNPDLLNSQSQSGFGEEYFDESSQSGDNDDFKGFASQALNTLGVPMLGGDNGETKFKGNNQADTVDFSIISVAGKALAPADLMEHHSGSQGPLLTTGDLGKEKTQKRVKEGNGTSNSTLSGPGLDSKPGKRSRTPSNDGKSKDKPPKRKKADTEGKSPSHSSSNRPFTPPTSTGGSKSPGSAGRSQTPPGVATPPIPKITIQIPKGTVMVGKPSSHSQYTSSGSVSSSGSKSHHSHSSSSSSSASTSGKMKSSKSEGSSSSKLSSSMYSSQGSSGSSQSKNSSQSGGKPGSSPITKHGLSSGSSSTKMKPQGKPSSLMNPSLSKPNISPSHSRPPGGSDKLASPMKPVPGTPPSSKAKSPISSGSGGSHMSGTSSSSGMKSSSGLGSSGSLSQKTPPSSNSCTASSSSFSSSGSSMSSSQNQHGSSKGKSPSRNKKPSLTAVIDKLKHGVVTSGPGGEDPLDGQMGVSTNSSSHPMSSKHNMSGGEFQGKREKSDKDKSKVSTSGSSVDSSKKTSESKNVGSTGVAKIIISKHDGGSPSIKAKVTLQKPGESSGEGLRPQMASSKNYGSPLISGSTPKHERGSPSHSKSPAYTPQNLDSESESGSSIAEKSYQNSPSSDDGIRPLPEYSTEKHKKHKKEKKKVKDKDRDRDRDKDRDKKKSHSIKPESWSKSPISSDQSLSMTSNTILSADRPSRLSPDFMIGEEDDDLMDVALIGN", "experiment": "Inhibition of MED1 in human MDA-MB-231 cells assessed as reduction of […] binding to all active RUNX2 regulatory elements (ENH11,ENH13) at 1 uM by ChIP analysis", "assay_type": "cell-based", "summary_of_the_method": "(§1)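 Cells were treated with 1 μM compound or DMSO mock, 24 h unless otherwise specified. ChIP used anti-MED1 antibody at the RUNX2 P2 promoter and active enhancer regions. An unrelated region upstream of P2 served as negative control. Enrichment is expressed as percentage of input.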"}, "[2]": {"target": "Mediator of RNA polymerase II transcription subunit 1 (Homo sapiens) (UniProt Q15648)", "experiment": "Partial inhibition of MED1 in human MCF7 cells assessed as partial reduction of […] binding to all active RUNX2 regulatory elements (ENH3,ENH13) at 1 uM by ChIP analysis", "assay_type": "cell-based", "summary_of_the_method": "as §1"}, "MDA-MB-231 [3]": {"test_system": "MDA-MB-231", "experiment": "Anti-proliferative activity against human MDA-MB-231 cells assessed as reduction in cell proliferation incubated for 72 hrs", "assay_type": "functional, cell-based", "conditions": "MDA-MB-231, 72 h", "summary_of_the_method": "(§2)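 Cells grown in DMEM with 10% fetal bovine serum at 37°C/5% CO2, then exposed to a series of compound concentrations or DMSO mock. Proliferation curves were recorded for each line.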"}, "MDA-MB-231 [4]": {"test_system": "MDA-MB-231", "experiment": "Inhibition of c-MYC expression in human MDA-MB-231 cells at 0.25 to 1 uM after 6 to 24 hrs by qRT-PCR analysis", "assay_type": "functional, cell-based", "conditions": "dose 0.25-1 µM, time 6-24 hrs", "summary_of_the_method": "(§3)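 Cells in DMEM/10% FBS were treated with the indicated compound concentrations or DMSO mock. Total RNA was purified and reverse-transcribed, and transcript levels were measured by EvaGreen-based qRT-PCR.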"}, "BCPAP [5]": {"test_system": "BCPAP", "experiment": "Anti-proliferative activity against human BCPAP cells assessed as reduction in cell proliferation incubated for 72 hrs", "assay_type": "functional, cell-based", "summary_of_the_method": "as §2"}, "MCF7 [6]": {"test_system": "MCF7", "experiment": "Inhibition of c-MYC expression in human MCF7 cells at 0.25 to 1 uM after 6 to 24 hrs by qRT-PCR analysis", "assay_type": "functional, cell-based", "conditions": "dose 0.25-1 µM, time 6-24 hrs", "summary_of_the_method": "as §3"}, "TPC1 [7]": {"test_system": "TPC1", "experiment": "Inhibition of c-MYC expression in human TPC1 cells at 0.25 to 1 uM after 6 to 24 hrs by qRT-PCR analysis", "assay_type": "functional, cell-based", "conditions": "dose 0.25-1 µM, time 6-24 hrs", "summary_of_the_method": "as §3"}, "TPC1 [8]": {"test_system": "TPC1", "experiment": "Anti-proliferative activity against human TPC1 cells assessed as reduction in cell proliferation incubated for 72 hrs", "assay_type": "functional, cell-based", "conditions": "TPC1, 72 h", "summary_of_the_method": "as §2"}, "BCPAP [9]": {"test_system": "BCPAP", "experiment": "Inhibition of c-MYC expression in human BCPAP cells at 0.25 to 1 uM after 6 to 24 hrs by qRT-PCR analysis", "assay_type": "functional, cell-based", "conditions": "dose 0.25-1 µM, time 6-24 hrs", "summary_of_the_method": "as §3"}, "[10]": {"target": "Mediator of RNA polymerase II transcription subunit 1 (Homo sapiens) (UniProt Q15648)", "experiment": "Inhibition of MED1 in human TPC1 cells assessed as reduction of […] binding to all active RUNX2 regulatory elements (ENH11,ENH13) at 1 uM by ChIP analysis", "assay_type": "cell-based", "summary_of_the_method": "as §1"}, "MCF7 [11]": {"test_system": "MCF7", "experiment": "Anti-proliferative activity against human MCF7 cells assessed as reduction in cell proliferation incubated for 72 hrs", "assay_type": "functional, cell-based", "conditions": "MCF7, 72 h", "summary_of_the_method": "as §2"}, "[12]": {"target": "Mediator of RNA polymerase II transcription subunit 1 (Homo sapiens) (UniProt Q15648)", "experiment": "Inhibition of MED1 in human BCPAP cells assessed as reduction of […] binding to all active RUNX2 regulatory elements (ENH11) at 1 uM by ChIP analysis", "assay_type": "cell-based", "summary_of_the_method": "as §1"}}, "note": "Calls of active or inactive are those of the source. No cut-off for these calls is given here.", "data": [{"smiles": "Cc1sc2c(c1C)C(c1ccc(Cl)cc1)=N[C@@H](CC(=O)OC(C)(C)C)c1nnc(C)n1-2", "values": [{"measurement": "inhibition", "setting": "[1]", "value": "Active"}, {"measurement": "inhibition", "setting": "[2]", "value": "Active"}, {"measurement": "IC50", "setting": "MDA-MB-231 [3]", "value": 507, "unit": "nM"}, {"measurement": "inhibition", "setting": "MDA-MB-231 [4]", "value": "inactive"}, {"measurement": "IC50", "setting": "BCPAP [5]", "value": 254, "unit": "nM"}, {"measurement": "inhibition", "setting": "MCF7 [6]", "value": "inactive"}, {"measurement": "inhibition", "setting": "TPC1 [7]", "value": "inactive"}, {"measurement": "IC50", "setting": "TPC1 [8]", "value": 462, "unit": "nM"}, {"measurement": "inhibition", "setting": "BCPAP [9]", "value": "inactive"}, {"measurement": "inhibition", "setting": "[10]", "value": "Active"}, {"measurement": "IC50", "setting": "MCF7 [11]", "value": 12000, "unit": "nM"}, {"measurement": "inhibition", "setting": "[12]", "value": "Active"}]}]}
